One assay concerns the target T1, Sialidase-3 (Homo sapiens, UniProt Q9UQ49).
T1 sequence (Q9UQ49 whole entry): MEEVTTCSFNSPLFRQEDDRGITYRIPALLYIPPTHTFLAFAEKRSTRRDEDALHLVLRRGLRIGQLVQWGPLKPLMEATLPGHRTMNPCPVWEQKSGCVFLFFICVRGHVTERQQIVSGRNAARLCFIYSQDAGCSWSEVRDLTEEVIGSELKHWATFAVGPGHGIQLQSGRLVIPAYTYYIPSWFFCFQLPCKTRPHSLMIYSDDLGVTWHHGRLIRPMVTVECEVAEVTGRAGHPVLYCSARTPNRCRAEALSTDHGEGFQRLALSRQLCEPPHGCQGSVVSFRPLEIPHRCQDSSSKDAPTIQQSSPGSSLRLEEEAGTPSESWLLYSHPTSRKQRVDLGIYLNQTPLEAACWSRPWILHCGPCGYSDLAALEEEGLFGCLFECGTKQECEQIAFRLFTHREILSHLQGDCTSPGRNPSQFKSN
Briefly: (§1) Inhibition of human NEU3 using 4MU-NA as substrate after 1 hr by fluorescence assay. Summed up: (§2)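 Recombinant human NEU3 was used as an N-terminal MBP fusion, expressed in E. coli. Enzyme (0.1 mg/mL before mixing) was preincubated with inhibitor (eight serial-dilution concentrations, five replicates) for 30 min at 37 °C. 4MU-NA was then added from a 1 mM stock in 0.1 M sodium acetate pH 5.0 and incubated 1 h.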

For assay [1], the target named is T2, Sialidase-3 (Homo sapiens) (UniProt Q9UQ49).
T2 sequence (whole entry): T1 sequence (Q9UQ49 whole entry)
The description is as §1. Summed up:
as §2

The target in assay [2] is T3, Sialidase-4 (Homo sapiens) (UniProt Q8WWR8).
T3 sequence (whole entry): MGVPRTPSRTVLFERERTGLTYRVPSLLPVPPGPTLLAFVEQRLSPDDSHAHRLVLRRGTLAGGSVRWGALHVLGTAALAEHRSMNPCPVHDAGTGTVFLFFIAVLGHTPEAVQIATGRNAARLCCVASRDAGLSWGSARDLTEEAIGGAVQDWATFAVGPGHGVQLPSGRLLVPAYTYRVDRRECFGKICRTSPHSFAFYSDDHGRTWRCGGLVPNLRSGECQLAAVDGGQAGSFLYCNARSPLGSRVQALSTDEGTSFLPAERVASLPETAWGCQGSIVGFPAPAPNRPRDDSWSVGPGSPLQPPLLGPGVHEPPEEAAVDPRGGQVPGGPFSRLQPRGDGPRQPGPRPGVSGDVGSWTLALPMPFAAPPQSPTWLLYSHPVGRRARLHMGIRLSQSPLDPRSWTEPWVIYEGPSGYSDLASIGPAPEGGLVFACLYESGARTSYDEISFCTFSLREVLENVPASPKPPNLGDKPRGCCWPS
Briefly: (§3) Inhibition of human NEU4 using 4MU-NA as substrate after 1 hr by fluorescence assay. Summed up:
(§4)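 Recombinant human NEU4 was used as a GST fusion, expressed in E. coli BL21(DE3) pLysS and glutathione-agarose purified. Enzyme (0.1 mg/mL before mixing) was preincubated 30 min at 37 °C with inhibitor (eight serial-dilution concentrations, five replicates). 4MU-NA was added from a 1 mM stock in 0.1 M sodium acetate pH 4.5 for 1 h.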

The next assay addresses T4, Sialidase-4 (Homo sapiens, UniProt Q8WWR8).
T4 sequence (Q8WWR8 whole entry): T3 sequence (whole entry)
The description is as §3. Summed up: as §4

Assay [3] in a line: Inhibition of viral Neuraminidase.

Each structure is given as a SMILES string. Activity calls are given as the source filed them. No cut-off for these calls is given here.

What is called IC50 is the midpoint of a concentration-inhibition curve. Low readings indicate inhibition by little substance, high ones a need for much substance. Usually Ki stands for a measure of affinity in units of concentration, obtained from inhibition or displacement.

As to `CCC(CC)O[C@@H]1CC(C(=O)O)=C[C@H](n2cc(C(C)(C)O)nn2)[C@H]1NC(C)=O`, the IC50 at Sialidase-3 and against Sialidase-4 was above 1000 µM throughout. Also, the inhibition entry in assay [1] and in assay [2] was “inactive” in each case.

Consider `CCC(CC)O[C@@H]1CC(C(=O)O)C=C(n2cc(C(C)(C)O)nn2)[C@H]1NC(C)=O` (some centres undefined), for which the inhibition entry in assay [2] is “inactive”. Moreover, at Sialidase-4, the IC50 is above 1000 µM.

For the compound `CC(=O)N[C@H]1[C@H]([C@H](O)[C@H](O)CO)OC(C(=O)O)=C[C@@H]1O` [NEU5AC2EN], the IC50 against Sialidase-3 came to 30 µM.

As for `CCC(CC)O[C@@H]1CC(C(=O)O)=C[C@H](n2cc(CCc3ccccc3)nn2)[C@H]1NC(C)=O`, the inhibition entry in assay [1] and in assay [2] was “inactive” in each case.

In the case of `CCC(CC)O[C@@H]1CC(C(=O)O)=C[C@H](N)[C@H]1NC(C)=O`, the IC50 on Sialidase-3 and against Sialidase-4 was above 1000 µM each time.

As for `CCC(CC)O[C@@H]1CC(C(=O)O)=C[C@H](n2cc([C@]3(O)CC[C@H]4[C@@H]5CCc6cc(O)ccc6[C@H]5CC[C@@]43C)nn2)[C@H]1NC(C)=O`, the IC50 against Sialidase-3 came to 350 µM; against Sialidase-4 it was 800 µM.

As to `CCC(CC)O[C@@H]1CC(C(=O)O)=C[C@H](n2cc(C(O)CC)nn2)[C@H]1NC(C)=O` (some centres undefined), in assay [3], the Ki was determined as 0.072 µM.

The values above are taken from ChEMBL document CHEMBL1772984, “Inhibitor selectivity of a new class of oseltamivir analogs against viral neuraminidase over human neuraminidase enzymes” (Bioorg Med Chem, 2011).
